{"source": "ChEMBL document CHEMBL3526015", "about": "“Metabolism of the c-Fos/activator protein-1 inhibitor T-5224 by multiple human UDP-glucuronosyltransferase isoforms” (Drug Metab Dispos, 2011)", "key": {"Liver microsome [1]": {"system": "Liver microsome", "experiment": "Drug metabolism in human liver microsomes assessed as T-5224 hydroxyl O-glucuronide formation at 10 uM after 10 mins in presence of beta-estradiol by HPLC method", "assay_type": "ADME", "summary_of_the_method": "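Pooled liver microsomes (0.5 mg protein/mL) with 10 μM T-5224, 2 mM UDPGA and β-estradiol at 0–500 μM, 2% DMSO, in 50 mM Tris-HCl pH 7.5, 8 mM MgCl2 and alamethicin. Incubated 10 min at 37°C, stopped with acetonitrile. Glucuronides measured by HPLC at 290 nm; mean ± SD, n = 3.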"}, "[2]": {"target": "T1, UDP-glucuronosyltransferase 1A3 (Homo sapiens, UniProt P35503)", "T1 sequence (P35503 whole entry)": "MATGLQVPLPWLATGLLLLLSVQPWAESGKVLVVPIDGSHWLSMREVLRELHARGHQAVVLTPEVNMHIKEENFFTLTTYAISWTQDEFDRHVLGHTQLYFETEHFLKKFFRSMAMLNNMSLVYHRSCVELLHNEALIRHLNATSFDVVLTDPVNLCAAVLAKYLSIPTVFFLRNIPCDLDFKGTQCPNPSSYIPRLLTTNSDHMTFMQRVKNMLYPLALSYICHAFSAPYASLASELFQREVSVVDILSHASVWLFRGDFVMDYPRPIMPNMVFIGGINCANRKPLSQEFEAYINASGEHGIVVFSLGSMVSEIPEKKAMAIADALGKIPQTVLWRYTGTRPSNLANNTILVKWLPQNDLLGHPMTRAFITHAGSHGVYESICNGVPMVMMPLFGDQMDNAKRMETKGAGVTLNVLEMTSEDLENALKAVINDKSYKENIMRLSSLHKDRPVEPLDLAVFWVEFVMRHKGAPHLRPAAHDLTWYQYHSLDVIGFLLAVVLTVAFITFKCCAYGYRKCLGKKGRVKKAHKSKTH", "experiment": "Substrate inhibition of human UGT1A3-mediated T-5224 acyl O-glucuronide formation after 10 to 60 mins in presence of UDP-glucuronic acid by HPLC method", "assay_type": "ADME", "summary_of_the_method": "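Recombinant human UGT1A1, UGT1A3 or UGT1A8 from baculovirus-infected insect cells (0.1 mg protein/mL) in 50 mM Tris-HCl pH 7.5, 8 mM MgCl2, alamethicin, 2% DMSO. T-5224 at 1–50 μM with 2 mM UDPGA for 60 min at 37°C. HPLC with UV at 290 nm. Triplicates fitted to a substrate-inhibition model. kcat uses UGT content quantified by immunoblot against recombinant UGT1A1/UGT2B4 standards.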"}, "[3]": {"target": "T1, UDP-glucuronosyltransferase 1A3", "experiment": "Drug metabolism assessed as Vmax/Km ratio for human UGT1A3-mediated T-5224 acyl O-glucuronide formation per mg protein after 10 to 60 mins in presence of UDP-glucuronic acid by HPLC method", "assay_type": "ADME", "conditions": "recombinant enzyme", "summary_of_the_method": "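Kinetics used recombinant UGT1A1, 1A3 or 1A8 (0.1 mg protein/mL) with T-5224 at 1–50 μM, 2 mM UDPGA and 60 min at 37°C, in triplicate. G2/G3 were measured by HPLC at 290 nm and fitted to a substrate-inhibition model (Vmax, Km, Ksi). UGT content was quantified by immunoblot, and kcat = Vmax/E0 was derived from it.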"}, "Liver microsome [4]": {"system": "Liver microsome", "experiment": "Drug metabolism in human liver microsomes assessed as Vmax/Km ratio for T-5224 acyl O-glucuronide formation per mg protein after 10 to 60 mins by HPLC method", "assay_type": "ADME", "summary_of_the_method": "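Pooled liver (0.5 mg protein/mL) or intestinal (0.25 mg protein/mL) microsomes in 50 mM Tris-HCl pH 7.5, 8 mM MgCl2, alamethicin, 2% DMSO. T-5224 at 1–50 μM, 5 min preincubation at 37°C, started with 2 mM UDPGA. Incubated 10 min, or 20 min for intestinal microsomes at 1–5 μM. Acetonitrile stop, glucuronides by HPLC at 290 nm. Triplicates fitted to a substrate-inhibition model.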"}, "[5]": {"experiment": "Drug metabolism in pooled human intestinal microsomes assessed as T-5224 hydroxyl O-glucuronide formation at 10 uM after 10 mins by HPLC method", "assay_type": "ADME, Intestine, Microsome", "summary_of_the_method": "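T-5224 at 10 μM incubated for 10 min at 37°C with UDPGA (2 mM) in pooled liver (0.5 mg protein/mL) or intestinal (0.25 mg protein/mL) microsomes. Buffer was 50 mM Tris-HCl pH 7.5 with 8 mM MgCl2 and alamethicin, after 5 min preincubation. Stopped with acetonitrile; glucuronides quantified by HPLC at 290 nm.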"}, "Cytochrome P450 2A6": {"target": "T2, Cytochrome P450 2A6 (Homo sapiens, UniProt P11509)", "T2 sequence (P11509 whole entry)": "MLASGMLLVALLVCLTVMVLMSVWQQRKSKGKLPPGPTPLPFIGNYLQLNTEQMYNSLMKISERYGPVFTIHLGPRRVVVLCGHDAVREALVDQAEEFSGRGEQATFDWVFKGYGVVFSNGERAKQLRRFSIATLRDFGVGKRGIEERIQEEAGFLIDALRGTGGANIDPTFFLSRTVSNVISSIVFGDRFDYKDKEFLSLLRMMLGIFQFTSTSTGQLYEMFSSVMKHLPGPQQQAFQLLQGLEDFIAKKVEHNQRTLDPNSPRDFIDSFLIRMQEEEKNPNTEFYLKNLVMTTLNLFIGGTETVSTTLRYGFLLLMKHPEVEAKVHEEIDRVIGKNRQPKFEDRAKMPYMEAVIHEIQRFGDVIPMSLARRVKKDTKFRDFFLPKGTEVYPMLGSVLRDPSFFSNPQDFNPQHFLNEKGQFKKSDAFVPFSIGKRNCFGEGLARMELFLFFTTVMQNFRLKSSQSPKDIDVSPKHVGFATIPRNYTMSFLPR", "experiment": "Drug metabolism assessed as human CYP2A6-mediated metabolite formation at 2 uM after 30 mins by HPLC method", "assay_type": "ADME", "conditions": "recombinant enzyme, 0.5 h", "summary_of_the_method": "(§1)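 Each recombinant human P450 was used at 50 pmol/mL with an NADPH-generating system and 2 μM 14C-T-5224 (0.5% DMSO final). Buffer was 100 mM Tris-HCl pH 7.5, except 100 mM potassium phosphate pH 7.4 for CYP2A6 and CYP2C9*1. Incubation ran 30 min at 37°C and was stopped with acetonitrile/methanol. Radioactive metabolite peaks were detected by C18 HPLC.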"}, "Cytochrome P450 2C8": {"target": "T3, Cytochrome P450 2C8 (Homo sapiens, UniProt P10632)", "T3 sequence (P10632 whole entry)": "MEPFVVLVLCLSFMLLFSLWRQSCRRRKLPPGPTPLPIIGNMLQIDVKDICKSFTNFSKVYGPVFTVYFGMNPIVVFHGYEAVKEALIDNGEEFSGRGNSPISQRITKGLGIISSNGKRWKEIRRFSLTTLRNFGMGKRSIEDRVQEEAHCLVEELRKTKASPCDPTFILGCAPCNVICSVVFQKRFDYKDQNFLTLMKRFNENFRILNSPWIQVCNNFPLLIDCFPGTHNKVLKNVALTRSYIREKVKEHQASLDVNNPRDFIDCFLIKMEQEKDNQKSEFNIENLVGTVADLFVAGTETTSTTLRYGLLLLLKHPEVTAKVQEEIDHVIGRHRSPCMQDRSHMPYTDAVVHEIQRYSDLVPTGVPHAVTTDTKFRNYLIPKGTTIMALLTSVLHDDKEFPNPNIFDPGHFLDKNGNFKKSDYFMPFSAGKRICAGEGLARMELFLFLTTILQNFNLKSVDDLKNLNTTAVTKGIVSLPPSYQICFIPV", "experiment": "Drug metabolism assessed as human CYP2C8-mediated metabolite formation at 2 uM after 30 mins by HPLC method", "assay_type": "ADME", "conditions": "recombinant enzyme, 0.5 h", "summary_of_the_method": "as §1"}}, "data": [{"smiles": "O=C(O)CCc1cc(C(=O)c2ccc(OC3CCCC3)cc2O)ccc1OCc1ccc2c(O)noc2c1", "values": [{"measurement": "Drug metabolism", "setting": "Liver microsome [1]", "value": "metabolite_detected"}, {"measurement": "Ki", "setting": "[2]", "value": 13.5, "unit": "µM"}, {"measurement": "Vmax/Km", "setting": "[3]", "value": 15.5, "unit": "µL/min"}, {"measurement": "Vmax/Km", "setting": "Liver microsome [4]", "value": 44, "unit": "µL/min"}, {"measurement": "Drug metabolism", "setting": "[5]", "value": "metabolite_detected"}, {"measurement": "Drug metabolism", "setting": "Cytochrome P450 2A6", "value": "metabolite_not_detected"}, {"measurement": "Drug metabolism", "setting": "Cytochrome P450 2C8", "value": "metabolite_not_detected"}]}]}
